Experimental data from ChEMBL document CHEMBL1122632, “Synthesis and antitumor activity of cis-dichloroplatinum (II)-N-aminated nucleoside complexes” (J Med Chem, 1984).
“And” between values parts separate entries of the source, which are not always exact repeats. Equal values may be shown once.

Legend:
L1210 [1] = experiment: In vitro inhibition of L1210 (murine leukemia) cell growth.; assay type: functional, cell-based, Mus musculus
Outline: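 L1210 cells (10^5 in 1 mL) were grown in RPMI 1640 with 10% FCS and kanamycin, at 37 °C in CO2, for 48 h. Compounds were heated at 110 °C for 8 h, dissolved in medium and tested at ≥6 concentrations. Viability was scored by 0.17% Trypan blue exclusion against drug-free controls. IC50 was the concentration halving living cell number, taken from the log-probit dose-response curve.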

Mus musculus [2] = experiment: Blood urea nitrogen values in ICR mice after intraperitoneal administration at an equivalent molar dose of the LD50 of […](13 mg/kg) on day 3; assay type: functional, organism-based
Outline: (§1)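 ICR mice (25-30 weeks, 39 ± 4 g), 5-6 per group, given one ip dose of 0.043 mmol/kg, equimolar to 13 mg/kg cis-DDP. On days 3, 6 and 9, blood was drawn from the heart under ether anesthesia and stored frozen. BUN was measured later by a modified urease indophenol method. Results are mean ± SD, mg/100 mL blood, compared with untreated controls.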

Mus musculus [3] = experiment: Blood urea nitrogen values in ICR mice after intraperitoneal administration at an equivalent molar dose of the LD50 of […](13 mg/kg) on day 6; assay type: functional, organism-based; outline: as §1
L1210 [4] = experiment: Median survival time (MST) of mice bearing L1210 cells was determined at a dose of 200 mg/kg x 2 days administered ip.; assay type: functional, organism-based; parameters: dose 200 mg/kg; conditions: Mus musculus
Outline: (§2)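 (BALB/c × DBA/2)F1 mice (20 g) were implanted ip with 10^4 L1210 cells. Compounds in saline (0.2 mL) were given ip on days 1 and 5; doses above 100 mg/kg were homogenized with Nikkol (7× by weight). Activity was scored as median survival time of treated mice and expressed as T/C, the ratio of treated to control median survival time.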

Mus musculus [5] = experiment: Effect on kidney weight in ICR mice was determined after intraperitoneal administration on day 9; assay type: functional, organism-based
Outline: (§3)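 ICR mice (25-30 weeks, 39 ± 4 g), 5-6 per group, given one ip dose of 0.043 mmol/kg, equimolar to 13 mg/kg cis-DDP. Body and kidney weights were taken on days 3, 6 and 9 and compared with untreated controls. Weights are paired, mean ± SD.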

Mus musculus [6] = experiment: Effect on kidney weight in ICR mice was determined after intraperitoneal administration on day 3; assay type: functional, organism-based; outline: as §3
Mus musculus [7] = experiment: Effect on body weight in ICR mice was determined after intraperitoneal administration on day 9; assay type: functional, organism-based; outline: as §3
L1210 [8] = experiment: Median survival time (MST) of mice bearing L1210 cells was determined at a dose of 10 mg/kg x 2 days administered ip.; assay type: functional, organism-based; parameters: dose 10 mg/kg; conditions: Mus musculus; outline: as §2
L1210 [9] = experiment: Ratio of median survival time of the mice bearing L1210 cells in treated(T) vs. control(C) at a dose of 100 mg/kg x 2 days; assay type: functional, organism-based; parameters: dose 100 mg/kg; conditions: Mus musculus; outline: as §2
L1210 [10] = experiment: Ratio of median survival time of the mice bearing L1210 cells in treated(T) vs. control(C) at a dose of 300 mg/kg x 2 days; assay type: functional, organism-based; parameters: dose 300 mg/kg; conditions: Mus musculus; outline: as §2
L1210 [11] = experiment: Median survival time (MST) of mice bearing L1210 cells was determined at a dose of 50 mg/kg x 2 days administered ip.; assay type: functional, organism-based; parameters: dose 50 mg/kg; conditions: Mus musculus; outline: as §2
Mus musculus [12] = experiment: Blood urea nitrogen values in ICR mice after intraperitoneal administration at an equivalent molar dose of the LD50 of […](13 mg/kg) on day 9; assay type: functional, organism-based; outline: as §1
Mus musculus [13] = experiment: Effect on body weight in ICR mice was determined after intraperitoneal administration on day 3; assay type: functional, organism-based; outline: as §3
L1210 [14] = experiment: Ratio of median survival time of the mice bearing L1210 cells in treated(T) vs. control(C) at a dose of 50 mg/kg x 2 days; assay type: functional, organism-based; parameters: dose 50 mg/kg; conditions: Mus musculus; outline: as §2
L1210 [15] = experiment: Ratio of median survival time of the mice bearing L1210 cells in treated(T) vs. control(C) at a dose of 200 mg/kg x 2 days; assay type: functional, organism-based; parameters: dose 200 mg/kg; conditions: Mus musculus; outline: as §2
L1210 [16] = experiment: Median survival time (MST) of mice bearing L1210 cells was determined at a dose of 25 mg/kg x 2 days administered ip.; assay type: functional, organism-based; parameters: dose 25 mg/kg; conditions: Mus musculus; outline: as §2
L1210 [17] = experiment: Ratio of median survival time of the mice bearing L1210 cells in treated(T) vs. control(C) at a dose of 10 mg/kg x 2 days; assay type: functional, organism-based; parameters: dose 10 mg/kg; conditions: Mus musculus; outline: as §2
L1210 [18] = experiment: Median survival time (MST) of mice bearing L1210 cells was determined at a dose of 100 mg/kg x 2 days administered ip.; assay type: functional, organism-based; parameters: dose 100 mg/kg; conditions: Mus musculus; outline: as §2
L1210 [19] = experiment: Ratio of median survival time of the mice bearing L1210 cells in treated(T) vs. control(C) at a dose of 25 mg/kg x 2 days; assay type: functional, organism-based; parameters: dose 25 mg/kg; conditions: Mus musculus; outline: as §2
Mus musculus [20] = experiment: Effect on body weight in ICR mice was determined after intraperitoneal administration on day 6; assay type: functional, organism-based; outline: as §3
L1210 [21] = experiment: Median survival time (MST) of mice bearing L1210 cells was determined at a dose of 300 mg/kg x 2 days administered ip.; assay type: functional, organism-based; parameters: dose 300 mg/kg; conditions: Mus musculus; outline: as §2
Mus musculus [22] = experiment: Effect on kidney weight in ICR mice was determined after intraperitoneal administration on day 6; assay type: functional, organism-based; outline: as §3
L1210 [23] = experiment: Ratio of median survival time of the mice bearing L1210 cells in treated(T) vs. control(C) at a dose of 900 mg/kg x 2 days; assay type: functional, organism-based; parameters: dose 900 mg/kg; conditions: Mus musculus; outline: as §2
L1210 [24] = experiment: Median survival time (MST) of mice bearing L1210 cells was determined at a dose of 600 mg/kg x 2 days administered ip.; assay type: functional, organism-based; parameters: dose 600 mg/kg; conditions: Mus musculus; outline: as §2
L1210 [25] = experiment: Median survival time (MST) of mice bearing L1210 cells was determined at a dose of 900 mg/kg x 2 days administered ip.; assay type: functional, organism-based; parameters: dose 900 mg/kg; conditions: Mus musculus; outline: as §2
L1210 [26] = experiment: Ratio of median survival time of the mice bearing L1210 cells in treated(T) vs. control(C) at a dose of 600 mg/kg x 2 days; assay type: functional, organism-based; parameters: dose 600 mg/kg; conditions: Mus musculus; outline: as §2
L1210 [27] = experiment: Median survival time (MST) of mice bearing L1210 cells was determined at a dose of 800 mg/kg x 2 days administered ip.; assay type: functional, organism-based; parameters: dose 800 mg/kg; conditions: Mus musculus; outline: as §2
L1210 [28] = experiment: Ratio of median survival time of the mice bearing L1210 cells in treated(T) vs. control(C) at a dose of 800 mg/kg x 2 days; assay type: functional, organism-based; parameters: dose 800 mg/kg; conditions: Mus musculus; outline: as §2
Mus musculus [29] = experiment: Blood urea nitrogen values in ICR mice after intraperitoneal administration at an equivalent molar dose of the LD50 of […](13 mg/kg) on day 9; All death; assay type: functional, organism-based; outline: as §1
Mus musculus [30] = experiment: Effect on body weight in ICR mice was determined after intraperitoneal administration on day 9; All death; assay type: functional, organism-based; outline: as §3

IC50 (L1210 [1]; l1210)	IC50 (L1210 [1]; l1210, read-out: IC50)	Molecule	Blood urea nitrogen (Mus musculus [2])	Blood urea nitrogen (Mus musculus [3])	MST (L1210 [4])	Kidney weight (Mus musculus [6])	T/C (L1210 [9])	MST (L1210 [11])	Body weight (Mus musculus [13])	T/C (L1210 [14])	T/C (L1210 [15])	MST (L1210 [16])	MST (L1210 [18])	T/C (L1210 [19])	Body weight (Mus musculus [20])	Kidney weight (Mus musculus [22])	further results
64 µg/mL	122 µM	3-aminocytidine-dichloroplatinum (II) [listing 1 of 2 here]	–	–	–	–	–	–	–	–	–	–	–	–	–	–	–
–	–	3-aminocytidine-dichloroplatinum (II) [listing 2 of 2 here]	22 mg 100ml-1	26.3 mg 100ml-1	11 days	545	131%	10 days	35.6	125%	138%	10 days	10.5 days	125%	39.9	637	Kidney weight (Mus musculus [5]): 571; Body weight (Mus musculus [7]): 36.5; MST (L1210 [8]): 9.5 days; T/C (L1210 [10]): 138%; Blood urea nitrogen (Mus musculus [12]): 28.7 mg 100ml-1; T/C (L1210 [17]): 119%; MST (L1210 [21]): 11 days
4.9 µg/mL	8.96 µM	3-aminotubercidin-dichloroplatinum (II) [listing 1 of 2 here]	–	–	–	–	–	–	–	–	–	–	–	–	–	–	–
–	–	3-aminotubercidin-dichloroplatinum (II) [listing 2 of 2 here]	24 mg 100ml-1	22.8 mg 100ml-1	11.5 days	587	144%	10.5 days	38.4	131%	144%	10 days	11.5 days	125%	39.4	686	T/C (L1210 [23]): 156%; Kidney weight (Mus musculus [5]): 750; MST (L1210 [24]): 12.5 days; Body weight (Mus musculus [7]): 40; MST (L1210 [8]): 9 days; T/C (L1210 [10]): 150%; Blood urea nitrogen (Mus musculus [12]): 26.3 mg 100ml-1; MST (L1210 [25]): 12.5 days; T/C (L1210 [17]): 112%; MST (L1210 [21]): 12 days; T/C (L1210 [26]): 156%
–	–	5-amino-1-beta-D-ribofuranosylimidazole-4-carboxamide-dichloroplatinum (II)	–	–	11 days	–	111%	9 days	–	100%	122%	9 days	10 days	100%	–	–	MST (L1210 [27]): 10 days; T/C (L1210 [28]): 125%
–	–	Nc1ncnc2c1ccn2[C@@H]1O[C@H](CO)[C@@H](O)[C@H]1O [TUBERCIDIN]	–	–	–	–	–	–	–	–	–	–	–	–	–	–	IC50 (L1210 [1]; Mus musculus, L1210, read-out: IC50): 0.018 µg/mL and 67.7 nM
0.19 µg/mL	0.633 µM	CISPLATIN [listing 1 of 2 here]	–	–	–	–	–	–	–	–	–	–	–	–	–	–	–
–	–	CISPLATIN [listing 2 of 2 here]	37 mg 100ml-1	45.3 mg 100ml-1	–	599	–	–	34	–	–	–	–	–	31	555	Blood urea nitrogen (Mus musculus [29]): All death; Body weight (Mus musculus [30]): All death
